Calls of active or inactive are those of the source. No cut-off for these calls is given here.

The test system of data set [1] is Mus musculus. The data set is described as follows: Anticonvulsant activity in ip dosed NMRI mouse assessed as dose required to cause protection against subcutaneous pentylene tetrazole-induced seizure after 4 hrs. It is filed as functional. The conditions noted are these: read-out: MED. In short, it runs like this:
(§1)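 Mice received 20, 40 and 100 mg/kg test doses. Seizures were induced by electrical shock (MES) or PTZ injection (scPTZ) at 0.5 and 4 h after dosing. The value recorded is the minimal dose protecting more than 50% of mice against seizure.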

Data set [2] relates to Mus musculus. The experiment in a line: Anticonvulsant activity in ip dosed NMRI mouse assessed as dose required to cause protection against maximal electroshock-induced seizures after 4 hrs. Conditions: read-out: MED. It is filed as functional. In short, it runs like this:
as §1

Data set [3] concerns Mus musculus. The data set is described as follows: Neurotoxicity in NMRI mouse assessed as minimal motor impairment at 20 to 100 mg/kg, ip after 4 hrs by rotarod test. It is filed as toxicity, organism-based. The arrangement: dose 20-100 mg/kg, route intraperitoneal. The conditions noted are these: in vivo. The essentials:
(§2)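 Rotarod motor-impairment test in mice given 20, 40 and 100 mg/kg doses, read 0.5 and 4 h after administration. The value recorded is the minimal dose producing toxicity in more than 50% of mice.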
For orientation: Falling from the rotarod earlier than controls is read as motor impairment.

For data set [4], the system named is Mus musculus. The experiment in a line: Neurotoxicity in NMRI mouse assessed as minimal motor impairment at 20 to 100 mg/kg, ip after 0.5 hrs by rotarod test. It is filed as toxicity, organism-based. The arrangement: dose 20-100 mg/kg, route intraperitoneal. Conditions: in vivo. The essentials:
as §2

Data set [5] has as its system Mus musculus. The experiment in a line: Anticonvulsant activity in ip dosed NMRI mouse assessed as dose required to cause protection against maximal electroshock-induced seizures after 0.5 hrs. The format is functional. Conditions: read-out: MED. The essentials:
as §1
Background: In the maximal electroshock model the usual endpoint is tonic extension of the hind limbs.

For data set [6], the system named is Mus musculus. The experiment in a line: Anticonvulsant activity in ip dosed NMRI mouse assessed as dose required to cause protection against subcutaneous pentylene tetrazole-induced seizure after 0.5 hrs. The format is functional. Conditions: read-out: MED. In short, it runs like this:
as §1

In data set [7] the test system is Mus musculus. The experiment in a line: Anticonvulsant activity in NMRI mouse assessed as protection against maximal electroshock-induced seizures at 20 to 100 mg/kg, ip after 4 hrs. The format is functional, organism-based. In short, it runs like this:
as §1

Data set [8] deals with Mus musculus. The data set is described as follows: Anticonvulsant activity in NMRI mouse assessed as protection against maximal electroshock-induced seizures at 20 to 100 mg/kg, ip after 0.5 hrs. The format is functional, organism-based. The essentials: as §1
Data set [9] can be described thus: Neurotoxicity in ip dosed NMRI mouse assessed as dose required to cause minimal motor impairment after 0.5 hrs by rotarod test. The conditions noted are these: in vivo, read-out: MTC50. The format is toxicity, organism-based. The essentials:
as §2

Data set [10] can be described thus: Neurotoxicity in ip dosed NMRI mouse assessed as dose required to cause minimal motor impairment after 4 hrs by rotarod test. The conditions noted are these: in vivo, read-out: MTC50. The format is toxicity, organism-based. The essentials:
as §2

Data set [11] has as its system Mus musculus. The experiment in a line: Anticonvulsant activity in NMRI mouse assessed as protection against subcutaneous pentylene tetrazole-induced seizure at 20 to 100 mg/kg, ip after 0.5 hrs. The format is functional, organism-based. The essentials:
as §1

Data set [12] has as its system Mus musculus. The data set is described as follows: Anticonvulsant activity in NMRI mouse assessed as protection against subcutaneous pentylene tetrazole-induced seizure at 20 to 100 mg/kg, ip after 4 hrs. The format is functional, organism-based. In short, it runs like this: as §1

`Cc1ccc(-c2nc3c(C)cccn3c2/C=N/OCc2cn(Cc3ccc([N+](=O)[O-])cc3)nn2)cc1`: the minimal effective dose in data set [1] came to 20 mg/kg; in data set [2] it was 40 mg/kg; in data set [5], 40 mg/kg; in [6], 20 mg/kg. In addition, the Activity result in [3] and in data set [4] was “Non-toxic” in each case.
With `O=C1NC(=O)C(c2ccccc2)(c2ccccc2)N1` [PHENYTOIN], the minimal effective dose in [2] and in data set [5] was 20 mg/kg throughout.
For `Cc1cccn2c(/C=N/OCc3cn(Cc4ccc([N+](=O)[O-])cc4)nn3)c(-c3ccc(F)cc3)nc12`, the minimal effective dose in data set [1] was 40 mg/kg. The result in [7], in [8] and in data set [11] was inactive. In data set [9], the TD50 at 0.5 h was found to be 100 mg/kg. In addition, the TD50 at 4 h in [10] amounted to 100 mg/kg.
With `O=[N+]([O-])c1ccc(Cn2cc(CO/N=C/c3c(-c4ccc(F)cc4)nc4ccc(Br)cn34)nn2)cc1`, the minimal effective dose was 100 mg/kg in [1], 100 mg/kg in [2] and 40 mg/kg in [6]. Further, in data set [4], the Activity entry is “Non-toxic”. The result in data set [8] was inactive. Besides, in [10], the TD50 at 4 h stood at 100 mg/kg.
On to `N#Cc1ccc(Cn2cc(CO/N=C/c3c(-c4ccc(F)cc4)nc4ccc(Br)cn34)nn2)cc1`, for which the minimal effective dose in data set [1] and in data set [2] was 100 mg/kg throughout. In data set [4], the Activity result is given as “Non-toxic”. Further, the result in data set [8] and in [11] was inactive. Also, the TD50 at 4 h in data set [10] came out at 100 mg/kg.
Regarding `C#CCO/N=C/c1c(-c2ccc(C)cc2)nc2c(C)cccn12`, the minimal effective dose is 20 mg/kg in data set [1], 40 mg/kg in [2], 20 mg/kg in data set [5] and 20 mg/kg in data set [6]. In addition, the Activity result in data set [3] and in [4] was “Non-toxic” each time.
`Cc1ccc(-c2nc3c(C)cccn3c2/C=N/OCc2cn(Cc3ccc(C#N)cc3)nn2)cc1`: the minimal effective dose in data set [1] turned out to be 100 mg/kg. The Activity entry in data set [4] is “Non-toxic”. Further, the outcome in data set [7], in data set [8] and in data set [11] was inactive. Also, in data set [10], the TD50 at 4 h worked out at 100 mg/kg.
Consider `C#CCO/N=C/c1c(-c2ccc(F)cc2)nc2ccc(Br)cn12`, for which the Activity result in data set [3] and in [4] was “Non-toxic” throughout. Moreover, the outcome in [7], in data set [8] and in data set [12] was inactive. In data set [6], the minimal effective dose was 40 mg/kg.
`Cc1ccc(-c2nc3ccc(Br)cn3c2/C=N/OCc2cn(Cc3ccc([N+](=O)[O-])cc3)nn2)cc1`: the minimal effective dose in data set [1] was 20 mg/kg; in [2], 100 mg/kg; in data set [5], 40 mg/kg; in data set [6] it was 20 mg/kg. Moreover, the Activity result in data set [3] and in [4] was “Non-toxic” in each case.
With `Cc1ccc(Cn2cc(CO/N=C/c3c(-c4ccccc4)nc4c(C)cccn34)nn2)cc1`, the Activity result in [3] and in [4] was “Non-toxic” in each case. The result in [7], in data set [8], in data set [12] and in data set [11] was inactive.
Take `COc1ccc(Cn2cc(CO/N=C/c3c(-c4ccc(F)cc4)nc4ccc(Br)cn34)nn2)cc1`: the Activity result in data set [3] and in data set [4] was “Non-toxic” in each case. Moreover, the outcome in [7], in data set [8], in data set [12] and in data set [11] was inactive.
Turning to `Cc1cccn2c(/C=N/OCc3cn(Cc4ccc(C#N)cc4)nn3)c(-c3ccc(F)cc3)nc12`, the minimal effective dose in data set [1] amounted to 40 mg/kg. Also, the result in data set [7], in data set [8] and in data set [11] was inactive. Also, the TD50 at 0.5 h in [9] is 100 mg/kg. Besides, the TD50 at 4 h in data set [10] is 100 mg/kg.
